Assay results reported in PMC12800337 (Nature Communications, 2025).
Where a SMILES comes first, the peptide text is derived from it. The star is where a group is joined. 5FAM = O=C1OC2(c3ccc(O)cc3Oc3cc(O)ccc32)c2ccc(C(=O)*)cc21; βAla = NCCC(=O)O; X1 = OB(O)C*

How the values were obtained:
S. aureus (MTCC 7443) = test: S. aureus staining, flow cytometry median fluorescence; assay type: cell-based, Staphylococcus aureus; settings: 2 µM, PBS pH 7.4, 30 min, washed, flow cytometry median value
S. aureus [1] = test: Confocal imaging of stained S. aureus; assay type: cell-based, Staphylococcus aureus; settings: confocal optical sectioning of stained S. aureus cells
How it was run: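 S. aureus (MTCC 7443) incubated with fluorescein-labelled test peptide for 30 min at 37 °C, washed three times in PBS. 5 µL of cells pressed under a coverslip on a glass slide to a single cell layer. Imaged by laser-scanning confocal microscopy with optical sectioning: 40× oil objective, argon laser at 10% power, gain 900–1100 HV, offset −0.5%. Representative of 2 independent experiments.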

E. coli (MTCC 1687) = test: E. coli staining; assay type: cell-based; settings: P2 5 μM, confocal microscope
How it was run: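 E. coli and S. aureus each diluted 1:100 from secondary culture and grown to OD₆₀₀ 0.4, then mixed and pelleted at 5000 × g. Pellet incubated with fluorescein-labelled test peptide in PBS (pH 7.4) at 37 °C for 30 min. Washed twice in PBS, resuspended in 100 µL PBS, imaged by confocal microscopy (40× oil, argon laser). Representative of 2 independent experiments.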

HEK 293 = test: Mammalian cell staining, confocal microscope; assay type: cell-based, human; settings: P2 5 µM, compared to the brightness detected on S. aureus
How it was run: (§1)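 Cells at 70% confluence detached with trypsin-EDTA and seeded at 1 × 10⁵ cells/well in glass-bottom dishes, then grown for 24 h. Medium replaced with PBS containing fluorescein-labelled test peptide; incubated 30 min at 37 °C. Washed three times with PBS, given fresh medium, imaged by confocal microscopy (40× oil, argon laser at 10%). Representative of 2 independent experiments.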

A549 = test: Mammalian cell staining, confocal microscope; assay type: cell-based; settings: P2 5 µM, compared to the brightness detected on S. aureus
How it was run: as §1

[2] = Serum stability assay of peptides; assay type: in vitro ADME; settings: human serum, fluorophore unlabeled peptides, HPLC
How it was run: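 Test peptide incubated in human serum; the remaining intact peptide was monitored by HPLC to derive half-life. Mean ± SEM from 3 independent replicates.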

S. aureus [3] = test: Mannitol inhibition assay of Fl-P2 binding; assay type: cell-based, Staphylococcus aureus; settings: 50 mM mannitol, P2 2 µM, flow cytometry
[4] = Stability of BA-modified proteins as lyophilized powder; assay type: physicochemical; settings: purified protein, confirmed by deconvoluted mass

In the case of `CSCC[C@H](NC(=O)[C@H](CCCNC(=N)N)NC(=O)[C@H](CCCNC(=N)N)NC(=O)[C@H](CCCCN)NC(=O)[C@H](C)NC(=O)[C@H](CCCNC(=N)N)NC(=O)CNC(=O)[C@@H](NC(=O)CCNC(=O)c1ccc2c(c1)C(=O)OC21c2ccc(O)cc2Oc2cc(O)ccc21)[C@@H](C)O)C(=O)N[C@@H](CSCB(O)O)C(=O)N[C@@H](Cc1ccc(O)cc1)C(=O)N[C@@H](CSCB(O)O)C(=O)N[C@@H](CCCNC(=N)N)C(=O)N[C@@H](CCCNC(=N)N)C(N)=O` [P2] ({5FAM-βAla}-TGRAKRRMC(X1)YC(X1)RR-NH2), the “S. aureus staining efficiency relative to P0 and P3” value (S. aureus (MTCC 7443)) is reported as ~ 40 fold, the “uptake in bacterial cytosol (optical sectioning)” value (S. aureus [1]) is reported as “uptake of P2 in bacterial cytosol” and the “staining of E. coli” value (E. coli (MTCC 1687)) is reported as “no significant staining”. For the same compound, the “staining of HEK 293 cells” value (HEK 293) was “minimal staining”, the “staining of A549 cells” value (A549) was “minimal staining” and the “serum half-life relative to parent UBI peptide (P0)” value [2] was “around 14 times”. For the same compound, the “staining ability of P2 after mannitol complexation (reduced to)” value (S. aureus [3]) was ~ 60%.

For “BSA-BA: BSA with methylene-BA at a single free thiol site”, the “stability as a lyophilized powder (in words)” value [4] was “stable for over a week”.

For TGRAKRRMCYNRR-NH2 [P1], the “S. aureus staining efficiency relative to P0 and P3” value (S. aureus (MTCC 7443)) was ~ 8 fold.

With “lysozyme-BA: lysozyme with methylene-BA conjugates at Cys6 and Cys115 (major product)” the “stability as a lyophilized powder (in words)” value [4] was “stable for over a week”.
